E-selectin induc: induces E-selectin expression in human endothelial cells; activation, % at 7.58 µM; AID 686992; actives 0.37% (n = 260,000); HUVEC E-selectin immunofluorescence imaging; normalized: neutral wells 0, TNF-alpha wells 100; P16581;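 active = mean E-selectin-positive cell signal at least 10% of the positive control, reached in at least 60% of replicates, without over 20% cell loss; inconclusive = no rule given, readout overlaps actives, possibly toxicity-flagged; inactive = the rest, including those meeting only one limit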
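Read-out basis: % PE-positive cells; Test system: HUVEC primary endothelial cells; Technique: immunofluorescence imaging; Dosing: single-point compound dose.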
SIRT5 block: blocks human SIRT5 desuccinylation of peptide; Q9NXA8; Purified SirT5, succinyl-peptide AMC, trypsin-coupled fluorescence; inhibition, % at 15 µM; actives 1.1% (n = 330,000); AID 652115; in the data active = inhibition above about 15%; inconclusive = no clear call, values can overlap the other calls
Target sequence (Q9NXA8 whole entry, looked up): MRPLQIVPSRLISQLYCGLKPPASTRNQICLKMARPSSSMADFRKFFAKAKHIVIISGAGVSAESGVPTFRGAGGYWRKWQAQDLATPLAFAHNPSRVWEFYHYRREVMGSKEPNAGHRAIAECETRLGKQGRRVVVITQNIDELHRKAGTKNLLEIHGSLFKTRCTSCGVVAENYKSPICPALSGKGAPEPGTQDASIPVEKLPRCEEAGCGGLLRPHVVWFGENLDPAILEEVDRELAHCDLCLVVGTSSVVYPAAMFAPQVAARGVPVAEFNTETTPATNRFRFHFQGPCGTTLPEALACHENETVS
DENV2 CPE rescue: inhibitors of DENV2 cytopathic effect; DENV2-infected cells, cytopathic effect rescue, plate reader; actives 1.7% (n = 350,000); CPE inhibition, % at 9.99 µM; AID 651640; in the data active = CPE inhibition above about 20%, passing the limit was not always enough; inconclusive = no clear call, values can overlap the other calls; tested in BHK-21 cells
Large screens that a line does not name were inactive; ! = not active in a repeat. Compounds with a hit are over-represented: about 2.8% of the library has one in this group of screens.

CCC(=O)N1[C@H](CO)[C@@H](c2ccc(-c3ccccc3OC)cc2)C12CN(C(C)=O)C2	none
Cc1ccc(S(=O)(=O)NCC[C@H]2CC[C@H](NC(=O)c3cccc(F)c3)[C@H](CO)O2)cc1	none
Cc1ccc(S(=O)(=O)N(C)C[C@H]2Oc3cc(C4=CCCC4)ccc3S(=O)(=O)N([C@@H](C)CO)C[C@@H]2C)cc1	none
CC(C)OC(=O)N(C)C[C@H]1OCc2cnnn2CCCC(=O)N([C@@H](C)CO)C[C@H]1C	DENV2 CPE rescue inconclusive
CO[C@H]1CN(C)C(=O)c2cc(NS(C)(=O)=O)ccc2OC[C@H](C)N(Cc2nccs2)C[C@@H]1C	none
CO[C@H]1CN(C)C(=O)c2cc(NC(=O)CC(F)(F)F)ccc2OC[C@@H](C)NC[C@H]1C	DENV2 CPE rescue 26
N#Cc1cccc(-c2ccc(C3[C@@H]4CN(C(=O)Nc5ccc6c(c5)OCO6)C[C@H]3N4)cc2)c1 (some centres undefined)	none
COC(=O)C[C@H]1CC[C@@H]2[C@@H](COc3ccc(NC(=O)c4cccc(Cl)c4)cc3C(=O)N2C)O1	SIRT5 block 16
C[C@@H]1CN([C@@H](C)CO)C(=O)c2cccc(NC(=O)Nc3ccc(C(F)(F)F)cc3)c2O[C@@H]1CN(C)C	none (no result: E-selectin induc)
O=C(C[C@@H]1C=C[C@@H](NC(=O)c2cccnc2)[C@H](CO)O1)NCc1ccc(Cl)c(Cl)c1	none
COc1ccc(C(=O)Cn2c(NCCCO)nc3ccccc32)cc1	DENV2 CPE rescue inconclusive
CCCCNC(=O)N1CCN(Cc2ccc(F)cc2)CC1	SIRT5 block 20 (no result: E-selectin induc)
CC1(C)CC2CC(C)(CN2C(=O)c2ccc([N+](=O)[O-])cc2)C1 (centres undefined)	SIRT5 block 21
C[C@@H]1CCCCO[C@H](CN(C)S(=O)(=O)c2ccc(Cl)cc2)[C@@H](C)CN([C@@H](C)CO)C(=O)c2cc(NC(=O)Nc3cccc4ccccc34)ccc2O1	none
C[C@@H]1CN([C@@H](C)CO)C(=O)Cc2cc(NC(=O)Nc3ccc(C(F)(F)F)cc3)ccc2O[C@@H]1CN(C)Cc1ccc(C(=O)Nc2ccccc2N)cc1	none
Cc1ccc(S(=O)(=O)Nc2ccc3c(c2)C(=O)N([C@@H](C)CO)C[C@@H](C)[C@@H](CN(C)Cc2ccc(-c4ccccc4)cc2)O3)cc1	SIRT5 block 16.5
CNC[C@H]1OCCCC[C@@H](C)Oc2ccc(NS(C)(=O)=O)cc2C(=O)N([C@H](C)CO)C[C@@H]1C	none (no result: SIRT5 block, DENV2 CPE rescue)
CCCC[C@@H](O)C1=C(C)Cn2c(=O)n(-c3ccccc3)c(=O)n2[C@H]1CO	none (no result: E-selectin induc)
CC(C)NC(=O)N(C)C[C@@H]1Oc2ccc(NC(=O)CCCCCC(=O)Nc3ccccc3N)cc2CC(=O)N([C@@H](C)CO)C[C@H]1C	none
C[C@@H]1CCCCO[C@H](CN(C)C(=O)NC2CCCCC2)[C@H](C)CN([C@@H](C)CO)C(=O)c2cc(NC(=O)CCC(F)(F)F)ccc2O1	none
O=C(COC(=O)C1CCN(c2ccc(C(F)(F)F)cn2)CC1)c1ccccc1	none (no result: E-selectin induc)
C[C@@H]1CCCCO[C@@H](CN(C)C(=O)c2ccccc2)[C@@H](C)CN([C@@H](C)CO)C(=O)c2cc(NS(=O)(=O)c3ccc(F)cc3)ccc2O1	DENV2 CPE rescue 121
Cc1ccc(/C=C/C(=O)N2CCN(c3cccc(C(F)(F)F)c3)CC2)cc1	SIRT5 block 30.0 (no result: E-selectin induc)
CC(C)CC#Cc1ccc2c(c1)O[C@@H](CN(C)C(=O)c1cccc(F)c1)[C@H](C)CN([C@@H](C)CO)S2(=O)=O	SIRT5 block 22
CCCNC(=O)N1CC(=O)N2[C@H](CO)[C@@H](c3ccc(C#Cc4cccc(F)c4)cc3)[C@H]2C1	none
CN(Cc1ccccc1)C(=O)c1nc[nH]c1C(=O)N1CCN(c2ccccc2)CC1	none (no result: SIRT5 block)
CC(C)NC(=O)Nc1ccc2c(c1)C(=O)N(C)[C@@H]1CC[C@@H](CC(=O)NCC3CCCCC3)O[C@@H]1CO2	DENV2 CPE rescue inconclusive
O=C(NC1CCCCC1)N1CC2(C1)[C@H](c1ccccc1)[C@H](CO)N2CC1CCOCC1	none
COc1ccc(OCCN2CCC(C(=O)NC(c3ccc(OC)cc3)c3ccccn3)CC2)cc1 (centres undefined)	none (no result: SIRT5 block)
CO[C@@H]1CN(C)C(=O)c2cc(NC(=O)C3CC3)ccc2OC[C@H](C)N(C(=O)C2CCOCC2)C[C@@H]1C	none
O=C(c1ccncc1)N1CC2(C1)[C@H](c1ccccc1)[C@@H](CO)N2CC1CCOCC1	DENV2 CPE rescue 73
CC(C)C#Cc1cnc2c(c1)C(=O)N([C@H](C)CO)C[C@H](C)[C@@H](CN(C)C(=O)Nc1ccccc1)O2	none
O=C(Nc1cccc(F)c1)N1C[C@@H]2[C@H](c3ccccc31)[C@H](CO)N2C(=O)c1cccnc1	none
C[C@H]1CN([C@@H](C)CO)C(=O)CCCn2cc(nn2)CO[C@H]1CN(C)C(=O)Nc1cccc(Oc2ccccn2)c1	none (no result: SIRT5 block, DENV2 CPE rescue)
CC(C)=C(NC(=O)c1ccccc1Cl)C(=O)NCCc1nc2ccccc2[nH]1	DENV2 CPE rescue 130 (no result: E-selectin induc)
CSC1=NSC2=NC(=O)/C(=C/c3coc4ccccc4c3=O)C(=N)N12	none
CO[C@H]1CN(C)C(=O)c2ccc(NC(C)=O)cc2OC[C@@H](C)N(C(=O)Cc2ccccn2)C[C@@H]1C	none
COc1ccc(C#Cc2ccc3c(c2)[C@H]2[C@H](CCN2C(=O)C2CC2)[C@@H](CO)N3)cc1	none
C[C@@H]1CN([C@H](C)CO)C(=O)c2cc(NS(=O)(=O)c3ccc(Cl)cc3)ccc2O[C@@H](C)CCCCO[C@H]1CN(C)S(=O)(=O)c1ccccc1	SIRT5 block 18.6
O=C(NC1CCCC1)C(C1CC1)n1c(C2CCCC2)nc2ccccc21 (centres undefined)	DENV2 CPE rescue 51
CCOc1ccc(C(C)C)cc1S(=O)(=O)n1ccnc1C	SIRT5 block 17
CC(C)NC(=O)N(C)C[C@@H]1Oc2c(NS(=O)(=O)c3cn(C)cn3)cccc2C(=O)N([C@H](C)CO)C[C@@H]1C	none
CO[C@H]1CN(C)C(=O)c2ccc(NC(=O)NC(C)C)cc2OC[C@@H](C)N(Cc2cncnc2)C[C@@H]1C	none (no result: SIRT5 block, DENV2 CPE rescue)
COc1ccc(NC(=O)[C@H](C)NC(N)=O)cc1S(=O)(=O)Nc1cc(C)ccc1Br	SIRT5 block 16
CN(Cc1ccccc1)C(=O)c1nc[nH]c1C(=O)N1CCN(C(=O)OC(C)(C)C)CC1	DENV2 CPE rescue 42 (no result: SIRT5 block)
CCOC(=O)c1ccc(N2C(=O)CC(SCC(=O)Nc3ccc(S(N)(=O)=O)cc3)C2=O)cc1 (centres undefined)	none (no result: E-selectin induc, SIRT5 block)
Cc1ccc(-c2ccc3c(c2)O[C@H](CN(C)S(C)(=O)=O)[C@@H](C)CN([C@H](C)CO)S3(=O)=O)cc1	none
Cc1cccc(OCC(=O)N/N=C/c2sc(=O)n(Cc3cccc(C(=O)O)c3)c2Cl)c1	none
CCc1cc2c(=O)c(-c3cnn(-c4ccccc4)c3)c(C)oc2cc1OCC(=O)Nc1ccc(F)c(F)c1	none (no result: E-selectin induc)
CN(C)CC(=O)N[C@@H]1CC[C@@H](CCNS(=O)(=O)c2ccccc2)O[C@H]1CO	none
CC1(C)CC(=O)C2=C(C1)N(CC1CCCO1)C(=O)C2(NC(=O)c1cccnc1)C(F)(F)F (centres undefined)	none (no result: E-selectin induc, DENV2 CPE rescue)
COc1ccc(N(CC(=O)N2CCN(Cc3ccc4c(c3)OCO4)CC2)S(=O)(=O)c2ccc(F)cc2)cc1	none
C[C@H](CO)N1C[C@H](C)[C@@H](CN(C)S(=O)(=O)c2ccccc2)OCCCC[C@H](C)Oc2ccc(NC(=O)CCCN(C)C)cc2C1=O	none
Nc1[nH]c(C(=O)c2ccccc2)c(-c2ccc(Cl)c(F)c2)c1C(=O)NCCc1c[nH]c2ccccc12	SIRT5 block 39
